Data set [1] in a line: Apparent volume of distribution in infants of 0.6-2 yrs age at risk for fungal infection at 2.5 mg/kg, iv in 0.1 g/kg hydroxypropyl-beta-cyclodextrin administered as single dose. Also noted: dose 2.5 mg/kg, route intravenous. The note with it: human, in vivo. The format is ADME, organism-based. In a few lines:
(§1)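 Single 1-h IV infusion. Plasma sampled from the contralateral limb predose and at 1–120 h (>2 y) or 1–96 h (<2 y). Itraconazole was extracted with internal standard and quantified by C18 HPLC with UV 263 nm detection, linear range 2–2,000 ng/ml. Noncompartmental analysis: Cmax by inspection, AUC0-24 by trapezoidal rule, AUC extrapolated via λz, CL and Vz from AUC0-∞.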

Data set [2] relates to Homo sapiens. The experiment in a line: Half life in children of >2-6 yrs age at risk for fungal infection assessed as hydroxyitraconazole level at 2.5 mg/kg, iv in 0.1 g/kg hydroxypropyl-beta-cyclodextrin administered as single dose. Also noted: dose 2.5 mg/kg, route intravenous. As to conditions: in vivo. The format is ADME, organism-based. In a few lines:
(§2)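 Single 1-h constant-rate IV infusion. Venous plasma sampled predose and to 120 h (>2 y) or 96 h (<2 y), then stored at –20°C. Hydroxyitraconazole was measured by borate/isoamylalcohol-heptane extraction, HCl back-extraction, C18 HPLC and UV 263 nm, with a linear range of 5–5,000 ng/ml. Noncompartmental analysis: Cmax and tmax by inspection, AUC0-24 by trapezoidal rule.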

In data set [3] the test system is Homo sapiens. The data set is described as follows: Half life in infants of 0.6-2 yrs age at risk for fungal infection assessed as hydroxyitraconazole level at 2.5 mg/kg, iv in 0.1 g/kg hydroxypropyl-beta-cyclodextrin administered as single dose. Also noted: dose 2.5 mg/kg, route intravenous. Format: ADME, organism-based. As to conditions: in vivo. In a few lines:
as §2

Data set [4] has as its system Homo sapiens. The experiment in a line: Cmax in children of >2-6 yrs age at risk for fungal infection assessed as hydroxyitraconazole level at 2.5 mg/kg, iv in 0.1 g/kg hydroxypropyl-beta-cyclodextrin administered as single dose. Format: ADME, organism-based. Also on record: dose 2.5 mg/kg, route intravenous. The note with it: in vivo. The procedure, abridged:
(§3)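 Single constant-rate IV infusion over 1 h. Heparinised venous plasma was drawn predose and at 1–120 h (>2 yr) or 1–96 h (<2 yr, randomised to the itraconazole/metabolite arm), then stored at –20°C. Analysis used borate-buffered liquid-liquid extraction with internal standard, C18 HPLC and UV detection at 263 nm, linear 5–5,000 ng/ml. Individual Cmax was read by visual inspection, noncompartmental.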

Data set [5] in a line: Clearance in human at risk for fungal infection at 2.5 mg/kg, iv in 0.1 g/kg hydroxypropyl-beta-cyclodextrin administered as single dose. The format is ADME, organism-based. Also noted: dose 2.5 mg/kg, route intravenous. The note with it: in vivo. In a few lines:
as §1

Data set [6] concerns Homo sapiens. The experiment in a line: Tmax in children of >6-12 yrs age at risk for fungal infection assessed as hydroxyitraconazole level at 2.5 mg/kg, iv in 0.1 g/kg hydroxypropyl-beta-cyclodextrin administered as single dose. Format: ADME, organism-based. Also on record: dose 2.5 mg/kg, route intravenous. The note with it: in vivo. In a few lines: as §2
Data set [7] concerns Homo sapiens. The experiment in a line: AUC (0 to 24 hrs) in infants of 0.6-2 yrs age at risk for fungal infection assessed as hydroxyitraconazole level at 2.5 mg/kg, iv in 0.1 g/kg hydroxypropyl-beta-cyclodextrin administered as single dose. The format is ADME, organism-based, Plasma. Also noted: time < 24 hr, dose 2.5 mg/kg, route intravenous. As to conditions: in vivo. The procedure, abridged:
as §2

A short description of data set [8]: Apparent volume of distribution in children of >6-12 yrs age at risk for fungal infection at 2.5 mg/kg, iv in 0.1 g/kg hydroxypropyl-beta-cyclodextrin administered as single dose. The format is ADME, organism-based. Also noted: dose 2.5 mg/kg, route intravenous. The note with it: human, in vivo. The procedure, abridged: as §1
For data set [9], the system named is Homo sapiens. The data set is described as follows: Half life in human at risk for fungal infection assessed as hydroxyitraconazole level at 2.5 mg/kg, iv in 0.1 g/kg hydroxypropyl-beta-cyclodextrin administered as single dose. Also on record: dose 2.5 mg/kg, route intravenous. As to conditions: in vivo. Format: ADME, organism-based. In a few lines: as §2
Data set [10] can be described thus: Half life in human at risk for fungal infection at 2.5 mg/kg, iv in 0.1 g/kg hydroxypropyl-beta-cyclodextrin administered as single dose. As to conditions: in vivo. Also on record: dose 2.5 mg/kg, route intravenous. Format: ADME, organism-based. In a few lines:
as §1

The test system of data set [11] is Homo sapiens. The experiment in a line: AUC (0 to 24 hrs) in human at risk for fungal infection assessed as hydroxyitraconazole level at 2.5 mg/kg, iv in 0.1 g/kg hydroxypropyl-beta-cyclodextrin administered as single dose. The format is ADME, organism-based, Plasma. Also on record: time < 24 hr, dose 2.5 mg/kg, route intravenous. As to conditions: in vivo. The procedure, abridged:
as §2

The nature of data set [12]: Apparent volume of distribution in human at risk for fungal infection at 2.5 mg/kg, iv in 0.1 g/kg hydroxypropyl-beta-cyclodextrin administered as single dose. As to conditions: in vivo. Also noted: dose 2.5 mg/kg, route intravenous. Format: ADME, organism-based. In a few lines:
as §1

A short description of data set [13]: AUC (0 to 24 hrs) in children of >6-12 yrs age at risk for fungal infection at 2.5 mg/kg, iv in 0.1 g/kg hydroxypropyl-beta-cyclodextrin administered as single dose. The format is ADME, organism-based. Also on record: time < 24 hr, dose 2.5 mg/kg, route intravenous. The note with it: human, plasma. The procedure, abridged:
as §1

Data set [14] deals with Homo sapiens. The data set is described as follows: AUC (0 to 24 hrs) in adolescents of >12-16 yrs age at risk for fungal infection assessed as hydroxyitraconazole level at 2.5 mg/kg, iv in 0.1 g/kg hydroxypropyl-beta-cyclodextrin administered as single dose. The format is ADME, organism-based, Plasma. Also on record: time < 24 hr, dose 2.5 mg/kg, route intravenous. The note with it: in vivo. The procedure, abridged: as §2

Data set [15] in a line: AUC (0 to 24 hrs) in human at risk for fungal infection at 2.5 mg/kg, iv in 0.1 g/kg hydroxypropyl-beta-cyclodextrin administered as single dose. Format: ADME, organism-based. Also on record: time < 24 hr, dose 2.5 mg/kg, route intravenous. The note with it: plasma. In a few lines:
as §1

In data set [16] the test system is Homo sapiens. The data set is described as follows: Tmax in human at risk for fungal infection assessed as hydroxyitraconazole level at 2.5 mg/kg, iv in 0.1 g/kg hydroxypropyl-beta-cyclodextrin administered as single dose. The format is ADME, organism-based. Also noted: dose 2.5 mg/kg, route intravenous. As to conditions: in vivo. In a few lines:
as §2

Data set [17] relates to Homo sapiens. The experiment in a line: Tmax in children of >2-6 yrs age at risk for fungal infection assessed as hydroxyitraconazole level at 2.5 mg/kg, iv in 0.1 g/kg hydroxypropyl-beta-cyclodextrin administered as single dose. The format is ADME, organism-based. Also on record: dose 2.5 mg/kg, route intravenous. The note with it: in vivo. The procedure, abridged:
as §2

Data set [18] in a line: Half life in children of >6-12 yrs age at risk for fungal infection at 2.5 mg/kg, iv in 0.1 g/kg hydroxypropyl-beta-cyclodextrin administered as single dose. Format: ADME, organism-based. Also noted: dose 2.5 mg/kg, route intravenous. The note with it: human, in vivo. In a few lines:
as §1

Data set [19] has as its system Homo sapiens. The experiment in a line: AUC (0 to 24 hrs) in children of >6-12 yrs age at risk for fungal infection assessed as hydroxyitraconazole level at 2.5 mg/kg, iv in 0.1 g/kg hydroxypropyl-beta-cyclodextrin administered as single dose. Format: ADME, organism-based, Plasma. Also noted: time < 24 hr, dose 2.5 mg/kg, route intravenous. The note with it: in vivo. The procedure, abridged: as §2

A short description of data set [20]: Half life in infants of 0.6-2 yrs age at risk for fungal infection at 2.5 mg/kg, iv in 0.1 g/kg hydroxypropyl-beta-cyclodextrin administered as single dose. The format is ADME, organism-based. The note with it: human, in vivo. Also noted: dose 2.5 mg/kg, route intravenous. In a few lines:
as §1

The nature of data set [21]: Clearance in infants of 0.6-2 yrs age at risk for fungal infection at 2.5 mg/kg, iv in 0.1 g/kg hydroxypropyl-beta-cyclodextrin administered as single dose. Format: ADME, organism-based. Also on record: dose 2.5 mg/kg, route intravenous. The note with it: human, in vivo. In a few lines:
as §1

Data set [22] concerns Homo sapiens. The data set is described as follows: Cmax in human at risk for fungal infection assessed as hydroxyitraconazole level at 2.5 mg/kg, iv in 0.1 g/kg hydroxypropyl-beta-cyclodextrin administered as single dose. The format is ADME, organism-based. Also on record: dose 2.5 mg/kg, route intravenous. The note with it: in vivo. The procedure, abridged:
as §3

Data set [23] relates to Homo sapiens. The experiment in a line: Tmax in adolescents of >12-16 yrs age at risk for fungal infection assessed as hydroxyitraconazole level at 2.5 mg/kg, iv in 0.1 g/kg hydroxypropyl-beta-cyclodextrin administered as single dose. Format: ADME, organism-based. As to conditions: in vivo. Also noted: dose 2.5 mg/kg, route intravenous. In a few lines:
as §2

Structures are written as SMILES.

For orientation: Cmax means the maximum level reached in the sampled fluid or tissue. In general, clearance refers to a measure of how efficiently the substance is removed, as volume per time. A low value points to a low capacity for elimination. The Tmax is the time at which the peak concentration occurs. For orientation: AUC means concentration integrated over time. The term half-life denotes the time needed for the level to fall by half in the phase considered. A higher half-life goes with slow decline. Usually AUC(0-t) stands for exposure summed from dosing to a finite time, without extrapolation to infinity. Higher therefore signals high exposure. For `CCC(C)n1ncn(-c2ccc(N3CCN(c4ccc(OCC5COC(Cn6cncn6)(c6ccc(Cl)cc6Cl)O5)cc4)CC3)cc2)c1=O` (stereo not drawn) [ITRACONAZOLE], the Vd is 23.6 L/kg in data set [1], 13.9 L/kg in [8] and 18.5 L/kg in [12]. Further, the t1/2 turned out to be 12.7 h with Homo sapiens [2], 16.6 h in the data set with Homo sapiens [3] and 13.3 h in the data set with Homo sapiens [9]. Besides, the Cmax turned out to be 0.299 µg/mL in the data set on Homo sapiens [4] and 0.293 µg/mL with Homo sapiens [22]. The clearance in data set [5] is 0.703 L/h/kg; in data set [21], 1.14 L/h/kg. Further, the Tmax is 1.7 h in the data set on Homo sapiens [6], 2.2 h in the data set on Homo sapiens [16], 2.9 h in the data set on Homo sapiens [17] and 1.2 h in the data set on Homo sapiens [23]. In addition, the AUC with Homo sapiens [7] worked out at 4.155 µg·h/mL; in the data set with Homo sapiens [11] it was 3.811 µg·h/mL; with Homo sapiens [14] it was 3.133 µg·h/mL; with Homo sapiens [19] it was 4.166 µg·h/mL. Further, the values for the half-life in data set [10], in data set [18] and in data set [20] were 20.2 h, 17.2 h and 13.3 h, respectively. Also, the values for the AUC(0-t) at 24 h in [13] and in [15] were 3.77 µg·h/mL and 4.92 µg·h/mL, respectively.

The values above are taken from ChEMBL document CHEMBL1155155, “Single-dose pharmacokinetics of intravenous itraconazole and hydroxypropyl-beta-cyclodextrin in infants, children, and adolescents” (Antimicrob Agents Chemother, 2007).
